ChEMBL document CHEMBL1142069, “Caspofungin in combination with amphotericin B against Candida parapsilosis” (Antimicrob Agents Chemother, 2007)
In brackets after ≈: the same amount, converted by molar mass. Activity calls are given as the source filed them. The rule behind the calls is not given here.

What was measured:
Assay type in all cases: functional, organism-based
Candida parapsilosis [1] = test: Antifungal activity against Candida parapsilosis at 0.5 ug/ml after 24 hrs
Procedure, shortened: (§1)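 Time-kill with C. parapsilosis strain no. 3. A 0.5 McFarland suspension was diluted 1:10 into MOPS-buffered RPMI 1640 with drug alone or combined, shaken at 35°C. Samples were taken at 0, 2, 6 and 24 h, serially diluted 10-fold and plated on Sabouraud dextrose agar. CFU counted after 48 h at 35°C; detection limit 20 CFU/ml. Triplicate.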

Candida parapsilosis [2] = test: Growth inhibition of Candida parapsilosis after 24 hrs by broth dilution assay; settings: Lodderomyces parapsilosis
Procedure, shortened: (§2)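 CLSI-derived checkerboard broth microdilution in RPMI 1640 with 0.165 M MOPS, pH 7.0. Final ranges were AMB 0.03–2.0 µg/ml and CAS 0.03–64 µg/ml, alone or combined. Inoculum 1.0 x 10^3 to 5.0 x 10^3 CFU/ml (2x), 35°C in air. OD490 read at 24 and 48 h; IC50/IC90 taken as 50%/90% turbidity reduction versus control. Quintuplicate.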

Candida parapsilosis [3] = test: Growth inhibition of Candida parapsilosis after 48 hrs by broth dilution assay; settings: Lodderomyces parapsilosis; procedure, shortened: as §2
Candida parapsilosis [4] = test: Antifungal activity against Candida parapsilosis at 4 ug/ml after 24 hrs; procedure, shortened: as §1
Candida parapsilosis [5] = test: Fungistatic effect on Candida parapsilosis at 256 ug/ml after 24 hrs

Structure (SMILES) | Activity (Candida parapsilosis [1]) | IC50 (Candida parapsilosis [2]) [µg/mL] | IC90 (Candida parapsilosis [2]) [µg/mL] | IC50 (Candida parapsilosis [3]) [µg/mL] | IC90 (Candida parapsilosis [3]) [µg/mL] | Activity (Candida parapsilosis [4]) | Activity (Candida parapsilosis [5])
C[C@@H]1[C@H](O)[C@@H](C)/C=C/C=C/C=C/C=C/C=C/C=C/C=C/[C@H](O[C@@H]2O[C@H](C)[C@@H](O)[C@H](N)[C@@H]2O)C[C@@H]2O[C@](O)(C[C@@H](O)C[C@@H](O)[C@H](O)CC[C@@H](O)C[C@@H](O)CC(=O)O[C@H]1C)C[C@H](O)[C@H]2C(=O)O [AMPHOTERICIN B] | inactive | 0.16 (≈ 0.173 µM) | 0.34 (≈ 0.368 µM) | 0.18 (≈ 0.195 µM) | 0.68 (≈ 0.736 µM) | – | –
CC[C@H](C)C[C@H](C)CCCCCCCCC(=O)N[C@H]1C[C@@H](O)[C@@H](NCCN)NC(=O)[C@@H]2[C@@H](O)CCN2C(=O)[C@H]([C@H](O)CCN)NC(=O)[C@H]([C@H](O)[C@@H](O)c2ccc(O)cc2)NC(=O)[C@@H]2C[C@@H](O)CN2C(=O)[C@H]([C@@H](C)O)NC1=O [CASPOFUNGIN] | – | 0.79 (≈ 0.723 µM) | 1.36 (≈ 1.24 µM) | 1.17 (≈ 1.07 µM) | 2.33 (≈ 2.13 µM) | inactive | Active
